Converted amounts (≈) assume the structure as drawn.

The results in this text go back to ChEMBL document CHEMBL1149665, “Synthesis and biological evaluation of cepharadiones A and B and related dioxoaporphines” (2007).

What all share (type): functional
The subject of one experiment is DU-145. Briefly: Growth inhibition of human DU145 cells after 48 hrs by SRB assay. Conditions: DU-145, 48 h. The gist of the method:
(§1)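 Cells seeded in 5% fetal bovine serum/RPMI1640 and incubated 24 h before serial compound dilutions were added. After 48 h exposure, cells were fixed with trichloroacetic acid and stained with sulforhodamine B (NCI standard SRB protocol), and optical density was read. GI50, the concentration causing 50% reduction in net protein increase, was calculated from the optical density data; values reported in µg/mL.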

Another experiment concerns BXPC-3. Briefly: Growth inhibition of human BXPC3 cells after 48 hrs by SRB assay. Conditions: BXPC-3, 48 h. The gist of the method: as §1
(In SRB staining, fixed cells bind dye roughly in proportion to their protein.)

A further experiment relates to KM-20L2. Briefly: Growth inhibition of human KM20L2 cells after 48 hrs by SRB assay. Conditions: KM-20L2, 48 h. The essentials: as §1
Another experiment has as its system SF-268. Briefly: Growth inhibition of human SF268 cells after 48 hrs by SRB assay. Conditions: SF-268, 48 h. The gist of the method:
as §1

The next experiment relates to MCF7. Briefly: Growth inhibition of human MCF7 cells after 48 hrs by SRB assay. The following applies: MCF7, 48 h. The gist of the method: as §1
The next experiment relates to NCI-H460. Briefly: Growth inhibition of human NCI-H460 cells after 48 hrs by SRB assay. The following applies: NCI-H460, 48 h. The essentials:
as §1

Consider `COc1ccc2c3c(cc4ccccc4c13)N(C)C(=O)C2=O`, for which the GI50 with DU-145 came to 1.3 µg/mL (≈ 4.46 µM); in the experiment with BXPC-3, 1.6 µg/mL (≈ 5.49 µM); in the experiment on KM-20L2, 0.82 µg/mL (≈ 2.81 µM); in the experiment with SF-268, 0.42 µg/mL (≈ 1.44 µM); with MCF7 it was 0.66 µg/mL (≈ 2.27 µM); in the experiment with NCI-H460 it was 0.46 µg/mL (≈ 1.58 µM).

With `CCOc1ccc2c3c(cc4ccccc4c13)N(C)C(=O)C2=O`, the GI50 in the experiment with DU-145, in the experiment with BXPC-3, with KM-20L2, in the experiment on SF-268, in the experiment on MCF7 and with NCI-H460 was above 10 µg/mL throughout.

In the case of `Cc1cc2c3c(cc4ccccc4c3c1C)N(C)C(=O)C2=O`, the GI50 in the experiment on DU-145 was above 10 µg/mL; in the experiment on BXPC-3 it was above 10 µg/mL; in the experiment with KM-20L2, 4.2 µg/mL (≈ 14.5 µM); in the experiment on SF-268, 0.7 µg/mL (≈ 2.42 µM); with MCF7, 8.4 µg/mL (≈ 29 µM); with NCI-H460 it was 2.3 µg/mL (≈ 7.95 µM).

With `CN1C(=O)C(=O)c2cc3c(c4c2c1cc1ccccc14)OCO3` [CEPHARADIONE A], the GI50 was 4.3 µg/mL (≈ 14.1 µM) in the experiment on DU-145; above 10 µg/mL with BXPC-3; 17.3 µg/mL (≈ 56.7 µM) in the experiment with KM-20L2; 2.9 µg/mL (≈ 9.5 µM) in the experiment on SF-268; 6.3 µg/mL (≈ 20.6 µM) in the experiment on MCF7; 2.5 µg/mL (≈ 8.19 µM) with NCI-H460.

As to `COc1cc2c3c(cc4ccccc4c3c1OC)N(C)C(=O)C2=O` [CEPHARADIONE B], the GI50 with DU-145 was 36.1 µg/mL (≈ 112 µM); in the experiment with BXPC-3, above 10 µg/mL; with KM-20L2 it was above 10 µg/mL; in the experiment on SF-268, 22.8 µg/mL (≈ 71 µM); in the experiment with MCF7 it was above 10 µg/mL; in the experiment on NCI-H460, above 10 µg/mL.

A word on the GI50: it is the concentration giving 50% growth inhibition. Read a low GI50 as more potent growth inhibition.
